Measured values: ChEMBL document CHEMBL4689842, “EUbOPEN Chemogenomics Library wave 1” (2021)

Test system: U2OS
Assay: Multiplex assay against U2OS
Type: toxicity, cell-based
Conditions: human
Procedure, shortened: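 Phenotypes for tubulin, mitochondrial mass and membrane permeability are expressed as per cents of healthy-nucleus cells. Cells were stained live at seeding with Hoechst33342, BioTracker Green Microtubule Cytoskeleton Dye, MitoTracker Red and Annexin V Alexa Fluor 680, then imaged after compound addition on a CQ1 microscope at 37°C and 5% CO2. Machine-learning gating in CellPathfinder separated Hoechst high-intensity objects from normal cells, divided normal cells by nuclear state (healthy, pyknosed, fragmented) and divided pyknosed cells into mitotic or apoptotic.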

[1] = 12 h, 1 µM, compound concentration 1 uM, replicate 1
[2] = 12 h, 1 µM, compound concentration 1 uM, replicate 2
[3] = 12 h, 10 µM, compound concentration 10 uM, replicate 1
[4] = 12 h, 10 µM, compound concentration 10 uM, replicate 2
[5] = 24 h, 1 µM, compound concentration 1 uM, replicate 1
[6] = 24 h, 1 µM, compound concentration 1 uM, replicate 2
[7] = 24 h, 10 µM, compound concentration 10 uM, replicate 1
[8] = 24 h, 10 µM, compound concentration 10 uM, replicate 2

O=c1[nH]c2ccccc2n1C1CCN(Cc2ccc(-c3[nH]c4cc5ncnc5cc4nc3-c3ccccc3)cc2)CC1
Population Apoptotic (%) [1]: 44%
Population Fragmented Nuclei (%) [1]: 6%
Population Healthy Nuclei (%) [1]: 87%
Population Hoechst High Intensity Objects (%) [1]: 5%
Population Membrane Permeable-Phenotype (%) [1]: 37%
Population Mitochondria Different-Phenotype (%) [1]: 11%
Population Mitotic Cells (%) [1]: 55%
Population Normal (%) [1]: 94%
Population Pyknosed Nuclei (%) [1]: 5%
Population Tubulin-Different-Phenotype (%) [1]: 24%
Total Cell Count [1]: 162
Population Apoptotic (%) [2]: 37%
Population Fragmented Nuclei (%) [2]: 7%
Population Healthy Nuclei (%) [2]: 85%
Population Hoechst High Intensity Objects (%) [2]: 8%
Population Membrane Permeable-Phenotype (%) [2]: 25%
Population Mitochondria Different-Phenotype (%) [2]: 16%
Population Mitotic Cells (%) [2]: 62%
Population Normal (%) [2]: 91%
Population Pyknosed Nuclei (%) [2]: 7%
Population Tubulin-Different-Phenotype (%) [2]: 23%
Total Cell Count [2]: 124
Population Apoptotic (%) [3]: 30%
Population Fragmented Nuclei (%) [3]: 19%
Population Healthy Nuclei (%) [3]: 66%
Population Hoechst High Intensity Objects (%) [3]: 4%
Population Membrane Permeable-Phenotype (%) [3]: 29%
Population Mitochondria Different-Phenotype (%) [3]: 61%
Population Mitotic Cells (%) [3]: 69%
Population Normal (%) [3]: 95%
Population Pyknosed Nuclei (%) [3]: 13%
Population Tubulin-Different-Phenotype (%) [3]: 100%
Total Cell Count [3]: 173
Population Apoptotic (%) [4]: 46%
Population Fragmented Nuclei (%) [4]: 38%
Population Healthy Nuclei (%) [4]: 51%
Population Hoechst High Intensity Objects (%) [4]: 7%
Population Membrane Permeable-Phenotype (%) [4]: 54%
Population Mitochondria Different-Phenotype (%) [4]: 75%
Population Mitotic Cells (%) [4]: 53%
Population Normal (%) [4]: 92%
Population Pyknosed Nuclei (%) [4]: 9%
Total Cell Count [4]: 142
Population Apoptotic (%) [5]: 42%
Population Fragmented Nuclei (%) [5]: 7%
Population Healthy Nuclei (%) [5]: 83%
Population Hoechst High Intensity Objects (%) [5]: 5%
Population Membrane Permeable-Phenotype (%) [5]: 31%
Population Mitochondria Different-Phenotype (%) [5]: 12%
Population Mitotic Cells (%) [5]: 57%
Population Normal (%) [5]: 94%
Population Pyknosed Nuclei (%) [5]: 9%
Population Tubulin-Different-Phenotype (%) [5]: 16%
Total Cell Count [5]: 211
Population Apoptotic (%) [6]: 41%
Population Healthy Nuclei (%) [6]: 81%
Population Hoechst High Intensity Objects (%) [6]: 3%
Population Membrane Permeable-Phenotype (%) [6]: 14%
Population Mitochondria Different-Phenotype (%) [6]: 15%
Population Mitotic Cells (%) [6]: 58%
Population Normal (%) [6]: 96%
Population Pyknosed Nuclei (%) [6]: 11%
Total Cell Count [6]: 157
Population Apoptotic (%) [7]: 55%
Population Fragmented Nuclei (%) [7]: 19%
Population Healthy Nuclei (%) [7]: 50%
Population Hoechst High Intensity Objects (%) [7]: 6%
Population Membrane Permeable-Phenotype (%) [7]: 53%
Population Mitochondria Different-Phenotype (%) [7]: 91%
Population Mitotic Cells (%) [7]: 44%
Population Normal (%) [7]: 93%
Population Pyknosed Nuclei (%) [7]: 30%
Total Cell Count [7]: 174
Population Apoptotic (%) [8]: 80%
Population Fragmented Nuclei (%) [8]: 28%
Population Healthy Nuclei (%) [8]: 38%
Population Hoechst High Intensity Objects (%) [8]: 14%
Population Membrane Permeable-Phenotype (%) [8]: 72%
Population Mitochondria Different-Phenotype (%) [8]: 88%
Population Mitotic Cells (%) [8]: 19%
Population Normal (%) [8]: 85%
Population Pyknosed Nuclei (%) [8]: 32%
Population Tubulin-Different-Phenotype (%) [8]: 100%
Total Cell Count [8]: 130
